Source: ChEMBL document CHEMBL1781927, “Highly selective c-Jun N-terminal kinase (JNK) 3 inhibitors with in vitro CNS-like pharmacokinetic properties II. Central core replacement” (Bioorg Med Chem Lett, 2011)
Values after ≈ are worked out from the molar mass of the structure shown. Values belong to the compound of their own block, whether it stands above or below them.

Tests used:
[1] = biological target: Mitogen-activated protein kinase 9 (Homo sapiens, UniProt P45984); assay: Inhibition of JNK2 by TR-FRET assay
Sequence of Mitogen-activated protein kinase 9 (P45984 whole entry): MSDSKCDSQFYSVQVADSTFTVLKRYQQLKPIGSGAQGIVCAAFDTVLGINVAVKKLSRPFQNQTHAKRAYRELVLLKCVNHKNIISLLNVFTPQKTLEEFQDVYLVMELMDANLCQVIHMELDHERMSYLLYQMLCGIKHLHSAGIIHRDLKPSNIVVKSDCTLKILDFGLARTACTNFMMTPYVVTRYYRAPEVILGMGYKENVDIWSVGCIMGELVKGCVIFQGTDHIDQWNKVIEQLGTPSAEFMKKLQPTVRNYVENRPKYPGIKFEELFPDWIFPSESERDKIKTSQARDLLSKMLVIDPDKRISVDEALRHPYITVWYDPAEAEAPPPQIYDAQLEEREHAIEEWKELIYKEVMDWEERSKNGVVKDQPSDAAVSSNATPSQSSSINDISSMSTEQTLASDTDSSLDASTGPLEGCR
How it was run: (§1)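 IC50s were determined at a single fixed ATP concentration, and each value is the mean of at least three independent experiments.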

[2] = biological target: T1, Mitogen-activated protein kinase 10 (Homo sapiens, UniProt P53779); assay: Inhibition of JNK3 by TR-FRET assay; how it was run: as §1
T1 sequence (P53779 whole entry): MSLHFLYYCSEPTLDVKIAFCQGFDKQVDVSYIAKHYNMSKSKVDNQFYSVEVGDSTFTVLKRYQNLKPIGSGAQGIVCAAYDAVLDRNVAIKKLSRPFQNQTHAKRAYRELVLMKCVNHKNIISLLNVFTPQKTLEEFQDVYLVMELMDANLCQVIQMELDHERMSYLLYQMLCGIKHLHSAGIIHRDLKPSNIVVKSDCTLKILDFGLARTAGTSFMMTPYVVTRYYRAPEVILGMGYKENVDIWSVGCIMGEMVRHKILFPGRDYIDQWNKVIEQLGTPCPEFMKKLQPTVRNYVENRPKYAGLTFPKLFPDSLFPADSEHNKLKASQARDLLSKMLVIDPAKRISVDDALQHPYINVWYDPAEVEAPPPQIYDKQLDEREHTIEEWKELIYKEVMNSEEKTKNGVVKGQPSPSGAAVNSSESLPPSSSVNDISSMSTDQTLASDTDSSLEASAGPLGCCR

[3] = biological target: Mitogen-activated protein kinase 8 (Homo sapiens, UniProt P45983); assay: Inhibition of JNK1 by TR-FRET assay; how it was run: as §1
Sequence of Mitogen-activated protein kinase 8 (P45983 whole entry): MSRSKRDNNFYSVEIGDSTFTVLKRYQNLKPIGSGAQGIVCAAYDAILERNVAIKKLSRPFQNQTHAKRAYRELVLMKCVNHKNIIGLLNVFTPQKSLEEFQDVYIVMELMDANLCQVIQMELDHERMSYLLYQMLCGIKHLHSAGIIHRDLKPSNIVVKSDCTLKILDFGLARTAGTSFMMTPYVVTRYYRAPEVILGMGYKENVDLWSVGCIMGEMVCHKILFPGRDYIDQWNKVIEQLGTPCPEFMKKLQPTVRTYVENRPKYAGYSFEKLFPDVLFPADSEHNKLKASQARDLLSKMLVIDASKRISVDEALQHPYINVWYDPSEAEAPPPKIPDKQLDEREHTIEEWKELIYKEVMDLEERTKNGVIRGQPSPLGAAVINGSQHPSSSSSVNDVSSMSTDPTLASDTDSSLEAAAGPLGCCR

[4] = Solubility of the compound; format: physicochemical
[5] = biological target: Serine/threonine-protein kinase PLK3 (Homo sapiens) (UniProt Q9H4B4); assay: Inhibition of PLK3 at 10 uM
[6] = biological target: Receptor tyrosine-protein kinase erbB-4 (Homo sapiens) (UniProt Q15303); assay: Inhibition of ERBB4 at 10 uM
[7] = biological target: Macrophage colony-stimulating factor 1 receptor (Homo sapiens) (UniProt P07333); assay: Inhibition of CSF1R at 10 uM
[8] = biological target: Dual specificity tyrosine-phosphorylation-regulated kinase 1B (Homo sapiens) (UniProt Q9Y463); assay: Inhibition of DYRK1B at 10 uM
[9] = biological target: PI3-kinase p110-alpha/p85-alpha (Homo sapiens) (UniProt P27986+P42336); assay: Inhibition of PIK3CA/PIK3R1 at 10 uM; format: protein-complex assay
[10] = biological target: Tyrosine-protein kinase Lck (Homo sapiens) (UniProt P06239); assay: Inhibition of LCK at 10 uM
Sequence of Tyrosine-protein kinase Lck (Homo sapiens) (P06239 2-509 limits assumed): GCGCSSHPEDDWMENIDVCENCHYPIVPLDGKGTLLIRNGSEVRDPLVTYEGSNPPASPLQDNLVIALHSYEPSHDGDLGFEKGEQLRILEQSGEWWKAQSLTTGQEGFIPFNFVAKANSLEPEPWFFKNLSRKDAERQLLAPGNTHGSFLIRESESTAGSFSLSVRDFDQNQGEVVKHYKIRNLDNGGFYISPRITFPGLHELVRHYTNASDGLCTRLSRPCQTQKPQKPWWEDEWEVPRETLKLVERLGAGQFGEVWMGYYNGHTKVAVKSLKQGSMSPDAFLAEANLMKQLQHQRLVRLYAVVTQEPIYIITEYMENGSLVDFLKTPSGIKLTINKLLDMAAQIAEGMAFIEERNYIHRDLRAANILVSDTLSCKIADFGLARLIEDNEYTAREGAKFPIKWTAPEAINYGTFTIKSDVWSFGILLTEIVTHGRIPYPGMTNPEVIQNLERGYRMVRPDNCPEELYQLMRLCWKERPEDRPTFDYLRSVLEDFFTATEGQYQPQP

[11] = biological target: Protein-tyrosine kinase 2-beta (Homo sapiens) (UniProt Q14289); assay: Inhibition of PTK2B at 10 uM
[12] = biological target: Tyrosine-protein kinase SYK (Homo sapiens) (UniProt P43405); assay: Inhibition of SYK at 10 uM
[13] = Selectivity ratio of IC50 for JNK1 to IC50 for JNK3
[14] = biological target: Tyrosine-protein kinase JAK1 (Homo sapiens) (UniProt P23458); assay: Inhibition of JAK1 at 10 uM
[15] = biological target: Serine/threonine-protein kinase PLK2 (Homo sapiens) (UniProt Q9NYY3); assay: Inhibition of PLK2 at 10 uM
[16] = biological target: Rho-associated protein kinase 2 (Homo sapiens) (UniProt O75116); assay: Inhibition of ROCK2 at 10 uM
[17] = biological target: Proto-oncogene tyrosine-protein kinase receptor Ret (Homo sapiens) (UniProt P07949); assay: Inhibition of RET at 10 uM
[18] = biological target: Dual specificity protein kinase TTK (Homo sapiens) (UniProt P33981); assay: Inhibition of TTK at 10 uM
[19] = biological target: Serine/threonine-protein kinase 16 (Homo sapiens) (UniProt O75716); assay: Inhibition of STK16 at 10 uM
Sequence of Serine/threonine-protein kinase 16 (Homo sapiens) (O75716 whole entry): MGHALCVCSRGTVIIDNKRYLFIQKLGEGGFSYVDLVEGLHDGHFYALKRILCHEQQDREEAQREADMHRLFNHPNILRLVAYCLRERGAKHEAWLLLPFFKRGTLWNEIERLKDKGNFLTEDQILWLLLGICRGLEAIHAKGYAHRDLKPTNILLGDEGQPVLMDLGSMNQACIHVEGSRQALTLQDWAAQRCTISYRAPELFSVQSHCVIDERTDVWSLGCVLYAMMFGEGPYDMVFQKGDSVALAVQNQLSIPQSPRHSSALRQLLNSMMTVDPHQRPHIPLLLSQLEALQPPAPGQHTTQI

[20] = Oxidative metabolic stability in mouse liver microsomes assessed as compound remaining after 30 mins; format: ADME, Microsome; conditions: read-out: Stability
How it was run: (§2)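 Liver microsomes, mouse or human, were incubated with the compound for 30 min under oxidative conditions. The read-out is the percent of parent compound remaining.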

[21] = biological target: Leucine-rich repeat serine/threonine-protein kinase 2 (Homo sapiens) (UniProt Q5S007); assay: Inhibition of LRRK2 at 10 uM
[22] = biological target: Glycogen synthase kinase-3 beta (Homo sapiens) (UniProt P49841); assay: Inhibition of GSK3B at 10 uM
[23] = biological target: cAMP-dependent protein kinase catalytic subunit alpha (Homo sapiens) (UniProt P17612); assay: Inhibition of PKACA at 10 uM
[24] = biological target: Cyclin-dependent kinase 1/cyclin B1 (Homo sapiens) (UniProt P06493+P14635); assay: Inhibition of CDK1/cyclin B at 10 uM; format: protein-complex assay
[25] = biological target: Serine/threonine-protein kinase 3 (Homo sapiens) (UniProt Q13188); assay: Inhibition of STK3 at 10 uM
[26] = biological target: Protein kinase C beta type (Homo sapiens) (UniProt P05771); assay: Inhibition of PRKCB1 at 10 uM
[27] = biological target: Serine/threonine-protein kinase MARK2 (Homo sapiens) (UniProt Q7KZI7); assay: Inhibition of MARK2 at 10 uM
[28] = biological target: Dual specificity protein kinase CLK1 (Homo sapiens) (UniProt P49759); assay: Inhibition of CLK1 at 10 uM
[29] = biological target: Tyrosine-protein kinase ABL1 (Homo sapiens) (UniProt P00519); assay: Inhibition of ABL1 at 10 uM
[30] = biological target: Platelet-derived growth factor receptor alpha (Homo sapiens) (UniProt P16234); assay: Inhibition of PDGFRA at 10 uM
[31] = biological target: Receptor-interacting serine/threonine-protein kinase 2 (Homo sapiens) (UniProt O43353); assay: Inhibition of RIPK2 at 10 uM
[32] = biological target: Receptor-type tyrosine-protein kinase FLT3 (Homo sapiens) (UniProt P36888); assay: Inhibition of FLT3 at 10 uM
Sequence of Receptor-type tyrosine-protein kinase FLT3 (Homo sapiens) (P36888 whole entry): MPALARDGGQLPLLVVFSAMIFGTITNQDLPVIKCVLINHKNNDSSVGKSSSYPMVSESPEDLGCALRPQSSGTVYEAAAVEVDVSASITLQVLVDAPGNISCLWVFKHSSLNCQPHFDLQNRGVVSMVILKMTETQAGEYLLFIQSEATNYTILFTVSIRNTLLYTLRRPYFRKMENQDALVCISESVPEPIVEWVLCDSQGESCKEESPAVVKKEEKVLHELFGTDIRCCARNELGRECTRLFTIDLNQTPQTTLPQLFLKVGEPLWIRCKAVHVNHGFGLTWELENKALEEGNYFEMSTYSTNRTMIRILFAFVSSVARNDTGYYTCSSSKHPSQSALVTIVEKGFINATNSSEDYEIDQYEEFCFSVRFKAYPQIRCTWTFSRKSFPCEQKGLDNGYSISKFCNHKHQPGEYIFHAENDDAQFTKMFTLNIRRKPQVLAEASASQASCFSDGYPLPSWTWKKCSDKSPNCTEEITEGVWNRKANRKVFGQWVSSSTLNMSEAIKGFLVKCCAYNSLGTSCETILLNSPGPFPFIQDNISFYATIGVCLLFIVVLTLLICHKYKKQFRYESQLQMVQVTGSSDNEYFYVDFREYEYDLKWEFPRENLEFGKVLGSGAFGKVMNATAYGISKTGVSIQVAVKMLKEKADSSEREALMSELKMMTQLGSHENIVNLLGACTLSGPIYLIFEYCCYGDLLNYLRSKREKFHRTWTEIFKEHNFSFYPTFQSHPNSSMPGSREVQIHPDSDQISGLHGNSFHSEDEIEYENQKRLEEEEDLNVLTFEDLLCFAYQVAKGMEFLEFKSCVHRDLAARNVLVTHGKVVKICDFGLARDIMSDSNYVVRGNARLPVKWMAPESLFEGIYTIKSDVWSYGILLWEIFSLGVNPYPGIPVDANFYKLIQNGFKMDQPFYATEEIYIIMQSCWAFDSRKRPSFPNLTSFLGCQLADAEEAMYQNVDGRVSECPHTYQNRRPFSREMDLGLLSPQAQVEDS

[33] = biological target: Mitogen-activated protein kinase 1 (Homo sapiens) (UniProt P28482); assay: Inhibition of MAPK1 at 10 uM
[34] = biological target: Cyclin-dependent kinase 2/cyclin A (Homo sapiens) (UniProt P24941+P20248+P78396); assay: Inhibition of CDK2/cyclin A at 10 uM; format: protein-complex assay
[35] = Oxidative metabolic stability in human liver microsomes assessed as compound remaining after 30 mins; format: ADME, Microsome; conditions: read-out: Stability; how it was run: as §2
[36] = biological target: RAC-alpha serine/threonine-protein kinase (Homo sapiens) (UniProt P31749); assay: Inhibition of AKT1 at 10 uM
[37] = biological target: Cyclin-dependent kinase 5/CDK5 activator 1 (Homo sapiens) (UniProt Q00535+Q15078); assay: Inhibition of CDK5/p25 at 10 uM; format: protein-complex assay
Sequence of Cyclin-dependent kinase 5/CDK5 activator 1 (Homo sapiens) (Q00535 whole entry): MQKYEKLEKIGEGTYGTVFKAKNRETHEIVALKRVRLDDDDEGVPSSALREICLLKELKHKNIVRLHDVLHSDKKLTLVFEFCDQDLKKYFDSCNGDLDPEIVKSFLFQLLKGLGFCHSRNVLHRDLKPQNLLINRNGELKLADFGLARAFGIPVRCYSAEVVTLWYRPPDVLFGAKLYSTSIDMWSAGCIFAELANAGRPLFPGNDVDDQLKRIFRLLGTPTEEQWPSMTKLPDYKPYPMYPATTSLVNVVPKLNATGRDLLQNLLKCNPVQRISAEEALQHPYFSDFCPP
Sequence of Cyclin-dependent kinase 5/CDK5 activator 1 (Homo sapiens) (Q15078 99-307 partner limits assumed): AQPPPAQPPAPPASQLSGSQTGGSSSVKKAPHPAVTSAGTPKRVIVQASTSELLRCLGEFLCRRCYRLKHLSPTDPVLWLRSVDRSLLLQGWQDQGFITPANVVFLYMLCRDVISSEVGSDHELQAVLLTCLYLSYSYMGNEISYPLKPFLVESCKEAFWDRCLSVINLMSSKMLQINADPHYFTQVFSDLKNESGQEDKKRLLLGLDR

[38] = biological target: Serine/threonine-protein kinase Chk1 (Homo sapiens) (UniProt O14757); assay: Inhibition of CHEK1 at 10 uM
[39] = Metabolic stability in mouse liver microsomes assessed as compound remaining after 60 mins in presence of UDPGA; format: ADME, Microsome; conditions: read-out: Stability
[40] = biological target: Serine/threonine-protein kinase PLK1 (Homo sapiens) (UniProt P53350); assay: Inhibition of PLK1 at 10 uM
[41] = Metabolic stability in human liver microsomes assessed as compound remaining after 60 mins in presence of UDPGA; format: ADME, Microsome; conditions: read-out: Stability
[42] = biological target: T1, Mitogen-activated protein kinase 10; assay: Inhibition of MAPK10 at 10 uM
[43] = Efflux ratio, permeability from apical to basolateral side to basolateral to apical side in MDR1 expressing MDCK2 cells at 5 uM after 120 mins; format: ADME, cell-based, Canis lupus familiaris; conditions: dog, mdck-ii, 2 h
[44] = biological target: Calcium/calmodulin-dependent protein kinase type II subunit alpha (Homo sapiens) (UniProt Q9UQM7); assay: Inhibition of CAMK2A at 10 uM
[45] = biological target: Insulin receptor (Homo sapiens) (UniProt P06213); assay: Inhibition of INSR at 10 uM
Sequence of Insulin receptor (Homo sapiens) (P06213 28-758 limits assumed): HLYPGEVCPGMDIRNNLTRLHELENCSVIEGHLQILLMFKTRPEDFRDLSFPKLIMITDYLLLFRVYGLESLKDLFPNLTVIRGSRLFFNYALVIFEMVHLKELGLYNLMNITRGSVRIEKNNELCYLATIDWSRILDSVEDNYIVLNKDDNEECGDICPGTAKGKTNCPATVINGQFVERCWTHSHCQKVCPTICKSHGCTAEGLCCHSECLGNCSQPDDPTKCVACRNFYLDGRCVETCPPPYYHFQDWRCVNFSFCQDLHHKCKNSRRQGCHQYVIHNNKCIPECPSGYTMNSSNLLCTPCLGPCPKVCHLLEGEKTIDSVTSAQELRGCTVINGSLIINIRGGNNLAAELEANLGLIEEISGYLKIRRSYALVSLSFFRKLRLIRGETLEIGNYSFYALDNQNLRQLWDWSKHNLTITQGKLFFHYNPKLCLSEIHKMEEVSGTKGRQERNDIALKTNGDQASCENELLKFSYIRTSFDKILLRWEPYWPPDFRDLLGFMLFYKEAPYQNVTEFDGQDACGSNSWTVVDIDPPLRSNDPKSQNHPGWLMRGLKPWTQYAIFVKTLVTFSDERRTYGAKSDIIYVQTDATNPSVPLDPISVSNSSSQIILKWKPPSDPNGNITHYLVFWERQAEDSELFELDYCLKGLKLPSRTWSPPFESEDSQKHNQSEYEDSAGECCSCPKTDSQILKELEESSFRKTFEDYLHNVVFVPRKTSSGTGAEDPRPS
Sequence of Insulin receptor (Homo sapiens) (P06213 763-1382 limits assumed): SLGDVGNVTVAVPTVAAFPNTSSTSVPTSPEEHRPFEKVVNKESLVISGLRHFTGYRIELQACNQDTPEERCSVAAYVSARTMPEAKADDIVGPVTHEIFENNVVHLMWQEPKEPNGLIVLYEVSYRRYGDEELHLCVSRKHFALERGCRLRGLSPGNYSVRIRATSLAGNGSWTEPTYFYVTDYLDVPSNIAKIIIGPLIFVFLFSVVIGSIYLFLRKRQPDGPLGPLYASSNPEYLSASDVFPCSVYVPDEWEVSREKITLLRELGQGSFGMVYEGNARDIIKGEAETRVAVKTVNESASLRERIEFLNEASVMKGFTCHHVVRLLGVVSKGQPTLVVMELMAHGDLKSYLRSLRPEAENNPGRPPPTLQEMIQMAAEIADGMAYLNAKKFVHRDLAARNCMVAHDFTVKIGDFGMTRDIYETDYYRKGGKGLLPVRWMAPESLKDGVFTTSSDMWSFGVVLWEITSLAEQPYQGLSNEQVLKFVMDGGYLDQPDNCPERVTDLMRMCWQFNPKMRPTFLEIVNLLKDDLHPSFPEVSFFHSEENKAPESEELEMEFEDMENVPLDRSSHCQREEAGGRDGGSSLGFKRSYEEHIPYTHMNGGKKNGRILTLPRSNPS

[46] = biological target: Serine/threonine-protein kinase PAK 4 (Homo sapiens) (UniProt O96013); assay: Inhibition of PAK4 at 10 uM
[47] = biological target: RAF proto-oncogene serine/threonine-protein kinase (Homo sapiens) (UniProt P04049); assay: Inhibition of RAF1 at 10 uM
[48] = Apparent permeability from apical to basolateral side in MDCK2 cells at 5 uM after 120 mins; format: ADME, cell-based, Canis lupus familiaris, MDCK-II; conditions: dog, MDCK

IC50 [1]: 0.0665 µM | IC50 [2]: 0.0522 µM | IC50 [3]: > 50 µM | solubility [4]: 5 µM (≈ 2.01 µg/mL)
SMILES: S=c1[nH]nc(-c2ccnc(NC3CCCCC3)c2)n1-c1ccc2ccccc2c1

IC50 [1]: 0.504 µM | IC50 [2]: 1.03 µM | IC50 [3]: 24.3 µM | solubility [4]: 100 µM (≈ 31.9 µg/mL)
SMILES: Nc1cc(-c2n[nH]c(=S)n2-c2ccc3ccccc3c2)ccn1

inhibition [5]: 94% | inhibition [6]: 12% | inhibition [7]: 46% | inhibition [8]: 16% | inhibition [9]: 42% | IC50 [1]: 2.98 µM | inhibition [10]: 0% | inhibition [11]: 1% | inhibition [12]: 26% | IC50 [2]: 0.559 µM | Ratio IC50 [13]: > 10 | inhibition [14]: 0% | inhibition [15]: 73% | inhibition [16]: 25% | IC50 [3]: 12.5 µM | inhibition [17]: 0% | inhibition [18]: 39% | inhibition [19]: 0% | remaining at 0.5 h [20]: 100% | inhibition [21]: 13% | inhibition [22]: 28% | inhibition [23]: 93% | inhibition [24]: 3% | inhibition [25]: 0% | inhibition [26]: 25% | inhibition [27]: 1% | inhibition [28]: 5% | inhibition [29]: 8% | inhibition [30]: 11% | inhibition [31]: 4% | inhibition [32]: 41% | inhibition [33]: 2% | inhibition [34]: 0% | remaining at 0.5 h [35]: 100% | inhibition [36]: 1% | inhibition [37]: 19% | inhibition [38]: 0% | remaining at 1 h [39]: 1% | solubility [4]: 100 µM (≈ 30.4 µg/mL) | inhibition [40]: 22% | remaining at 1 h [41]: 8% | inhibition [42]: 44% | Ratio [43]: 1.12 | inhibition [44]: 49% | inhibition [45]: 5% | inhibition [46]: 8% | inhibition [47]: 45%
SMILES: S=c1[nH]nc(-c2ccncc2)n1-c1ccc2ccccc2c1

IC50 [1]: 9.31 µM | IC50 [2]: 2.46 µM | IC50 [3]: 41.9 µM | remaining at 0.5 h [20]: 0% | remaining at 0.5 h [35]: 2%
SMILES: c1ccc2cc(-c3ccnn3-c3ccncc3)ccc2c1

IC50 [1]: > 50 µM | IC50 [2]: > 50 µM | IC50 [3]: > 50 µM | solubility [4]: 15 µM (≈ 5.1 µg/mL)
SMILES: FC(F)(F)c1nnc(-c2ccncc2)n1-c1ccc2ccccc2c1

IC50 [1]: 18.6 µM | IC50 [2]: 4.81 µM | IC50 [3]: > 50 µM | remaining at 0.5 h [20]: 0% | Papp A→B at 2 h, 5 µM [48]: 37.9 ×10⁻⁶ cm/s | remaining at 0.5 h [35]: 12% | remaining at 1 h [39]: 90% | remaining at 1 h [41]: 78%
SMILES: c1ccc2cc(-c3cnnn3-c3ccncc3)ccc2c1

IC50 [1]: > 50 µM | IC50 [2]: > 50 µM | IC50 [3]: > 50 µM | solubility [4]: 100 µM (≈ 31.9 µg/mL)
SMILES: Cc1cc(-c2n[nH]c(=S)n2-c2cnc3ccccc3c2)ccn1

IC50 [1]: > 50 µM | IC50 [2]: > 50 µM | IC50 [3]: > 50 µM | remaining at 0.5 h [20]: 0% | remaining at 0.5 h [35]: 16%
SMILES: c1ccc2cc(-c3nnnn3-c3ccncc3)ccc2c1

IC50 [1]: 2.25 µM | IC50 [2]: 0.945 µM | IC50 [3]: > 50 µM | solubility [4]: 35 µM (≈ 13.1 µg/mL)
SMILES: S=c1[nH]nc(-c2ccnc(NCC3CC3)c2)n1-c1ccc2ccccc2c1

IC50 [1]: > 50 µM | IC50 [2]: 31.8 µM | IC50 [3]: > 50 µM | solubility [4]: 15 µM (≈ 4.58 µg/mL)
SMILES: S=c1[nH]nc(-c2ccncc2)n1-c1ccc2ncccc2c1

Ratio IC50 [13]: 20
SMILES: c1ccc2cc(-c3[nH]ncc3-c3ccncc3)ccc2c1

IC50 [1]: 4.88 µM | IC50 [2]: 1.23 µM | IC50 [3]: > 50 µM | remaining at 0.5 h [20]: 11% | remaining at 0.5 h [35]: 58%
SMILES: c1ccc2cc(-n3nccc3-c3ccncc3)ccc2c1

IC50 [1]: 37.9 µM | IC50 [2]: 12.6 µM | IC50 [3]: > 50 µM | remaining at 0.5 h [20]: 0% | remaining at 0.5 h [35]: 5%
SMILES: Clc1nnn(-c2ccncc2)c1-c1ccc2ccccc2c1

IC50 [1]: 18.1 µM | IC50 [2]: 4.13 µM | IC50 [3]: > 50 µM | remaining at 0.5 h [20]: 0% | remaining at 0.5 h [35]: 29%
SMILES: c1ccc2cc(-c3ncncc3-c3ccncc3)ccc2c1
